# Measured values published in publication PMC10339699 (Clinical and Translational Science, 2023).
# Like-named read-outs stand apart in the source and are kept apart here.
# Tests used:
# [1] = Part 1: plasma PK of [14C]‐rilzabrutinib after i.v. microtracer dose; assay type: in vivo; conditions: male, human, iv, 100 ug
# [2] = assay type: in vivo, human
# [3] = Part 2: total radioactivity PK in plasma and whole blood; assay type: in vivo, human; conditions: part 2, plasma total radioactivity
# [4] = Part 1: absolute oral bioavailability; assay type: in vivo; conditions: male, human, plasma, 400 mg
# Outline: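 Healthy subjects (n = 8) fasted overnight 10 h, then took a 400 mg oral tablet with 240 mL water. At 120 min, ~100 μg [14C]-labelled microtracer (~1 μCi) was given as an ~2-min i.v. push. K2 EDTA plasma was analysed by acetonitrile precipitation and LC-MS/MS (0.100–100 ng/mL). Noncompartmental AUC used linear-up/log-down. F was the GLSM oral/i.v. ratio with 90% CI, from a model with formulation fixed and subject random.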
# [5] = Part 2: urinary excretion of unchanged rilzabrutinib; assay type: in vivo, human
# Safety and tolerability = assay type: in vivo, human
# BTK = conditions: within 4 h of dosing, multiple dosing; cited from earlier work
# [6] = assay type: in vivo, human; remark: listed apart in the source
# [7] = Part 1: plasma PK of rilzabrutinib after single oral 400 mg tablet; assay type: in vivo, human
# gut flora = assay: Gut flora metabolism in vitro; assay type: in vitro ADME; conditions: in vitro studies (unpublished data)
# pH‐dependent solubility = assay type: physicochemical
# [8] = previous bioavailability study; ref PRN1008‐006, unpublished data; cited from earlier work
# [9] = bile collection subjects, through the last collection interval
# [10] = non‐bile collection subjects, through the last collection interval
# [11] = male, human, plasma, po, 400 mg
# [12] = part 1, oral 400 mg tablet (test), mixed‐effect model
# [13] = part 1, single oral 400 mg tablet, dose normalized, geometric mean (CV)
smiles,measurement,setting,value
CC(C)(/C=C(\C#N)C(=O)N1CCC[C@@H](n2nc(-c3ccc(Oc4ccccc4)cc3F)c3c(N)ncnc32)C1)N1CCN(C2COC2)CC1 [rilzabrutinib],Vd,[1],149 L
same,clearance,[1],968 mL/min
same,half-life,"[2]; male, human, plasma, po, 300 mg",2.45 h
same,CL/F,"[2]; part 2, single oral 300 mg solution, geometric mean (CV)",904 L/h
same,Circulating metabolite identified,[3],thiocyanate
same,bioavailability,[4],< 5%
same,CL renal,"[5]; male, human, urine and plasma, po, 300 mg",4.05 mL/min
same,f eu (percentage of dose excreted in urine as unchanged drug),"[5]; unchanged rilzabrutinib in urine, 0–312 h, 300 mg oral, geometric mean (CV)",3.02%
same,"Clinical laboratory evaluations, vital signs, 12‐lead electrocardiogram, physical examinations",Safety and tolerability; both parts of the study,no clinically significant findings
same,Tolerability,"Safety and tolerability; both parts of the study, healthy male subjects",well‐tolerated
same,"Deaths, serious adverse events, or TEAEs leading to discontinuation",Safety and tolerability; either part of the study,"No deaths, serious adverse events, or treatment emergent adverse events (TEAEs) leading to discontinuation"
same,Severity of TEAEs,"Safety and tolerability; entire study, except for one moderate TEAE (viral infection) not treatment related",mild
same,Total number of TEAEs,Safety and tolerability; part 1,three
same,Total number of TEAEs,Safety and tolerability; part 2,13
same,Subjects who reported TEAEs,"Safety and tolerability; part 2, six of 10 subjects",60%
same,BTK occupancy,BTK,greater than 90%
same,Administered radioactivity recovered in the first 192 h postdose,[6]; bile collection subjects,87.1%
same,"Administered radioactivity recovered in bile, average","[6]; bile collection subjects, 3-8 h postdose",6.29%
same,"Administered radioactivity recovered in feces, average",[6]; [9],72.7%
same,"Administered radioactivity recovered in urine, average",[6]; [9],5.42%
same,Administered radioactivity recovered within the first 168 h of dosing,[6]; non‐bile collection subjects,92.1%
same,"Administered radioactivity recovered in feces, mean",[6]; [10],87.0%
same,"Administered radioactivity recovered in urine, mean",[6]; [10],5.25%
same,Delay in T max for tablet formulation as compared to liquid formulation,[7]; 400 mg tablet (part 1) versus 300 mg solution (part 2),1 h
same,AUC(0-inf),[7]; [11],336 ng·h/mL
same,AUC(0-t),[7]; [11],334 ng·h/mL
same,Cmax,[7]; [11],108 ng/mL
same,Tmax,[7]; [11],2.03 h
same,"DN AUC0–inf, GLSM",[7]; [12],0.839 ng·h/mL/mg
same,"DN AUC0–last, GLSM",[7]; [12],0.835 ng·h/mL/mg
same,DN AUC0–inf,[7]; [13],0.839 (62.2) [n = 8] h ng/mL/mg
same,DN AUC0–last,[7]; [13],0.835 (62.7) [n = 8] h ng/mL/mg
same,Gut flora metabolism,gut flora,high gut flora metabolism
same,solubility,pH‐dependent solubility,40 µg/mL
same,solubility,pH‐dependent solubility; aqueous buffer,> 120000 µg/mL
same,PK exposure after 300 mg oral solution and 400 mg tablet formulation,[8],comparable
